ChEMBL document CHEMBL4368908 (J Med Chem, 2019)
Activity calls are given as the source filed them. The rule behind the calls is not given here.

Legend:
[1] = target: T1, Inositol hexakisphosphate kinase 2 (Homo sapiens, UniProt Q9UHH9); test: Inhibition of human IP6K2 using insP6 as substrate preincubated for 15 mins followed by substrate and measured after 30 mins by TR-FRET assay
T1 sequence (Q9UHH9 whole entry): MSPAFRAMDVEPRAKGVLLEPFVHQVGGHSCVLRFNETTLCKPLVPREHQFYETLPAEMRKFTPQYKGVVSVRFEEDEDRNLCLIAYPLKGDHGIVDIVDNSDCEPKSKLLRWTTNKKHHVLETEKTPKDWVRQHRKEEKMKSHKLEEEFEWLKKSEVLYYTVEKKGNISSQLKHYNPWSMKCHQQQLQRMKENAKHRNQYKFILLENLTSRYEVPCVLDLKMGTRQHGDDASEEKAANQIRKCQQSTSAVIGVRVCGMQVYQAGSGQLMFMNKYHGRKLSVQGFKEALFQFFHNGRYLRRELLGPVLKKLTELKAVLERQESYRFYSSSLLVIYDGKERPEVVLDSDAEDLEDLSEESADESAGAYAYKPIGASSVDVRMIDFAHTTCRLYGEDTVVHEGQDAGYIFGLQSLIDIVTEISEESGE

[2] = target: T2, Inositol polyphosphate multikinase (Homo sapiens, UniProt Q8NFU5); test: Inhibition of human IPMK using insP3 as substrate preincubated for 15 mins followed by substrate and measured after 30 mins by TR-FRET assay
HCT-116 [3] = test: Down regulation of insp5 levels in human [3H]-inositol-labelled HCT116 cells at 2.5 uM after 3.5 hrs by HPLC analysis; format: functional, cell-based
Summary of the method: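 HCT116 cells labeled with [³H]inositol (20 μCi/ml) were treated for 3.5 h with 2.5 μM flavonoid; compounds were added in DMSO, final 0.1%. Cells were PCA-quenched, and InsPs were extracted and resolved by CarboPac HPLC. Values are versus DMSO controls, n=3–4, by one-way ANOVA (Dunnett).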

[4] = target: T2, Inositol polyphosphate multikinase; test: Inhibition of IPMK in human [3H]-inositol-labelled HCT116 cells assessed as reduction in insp5 levels at 2.5 uM after 3.5 hrs by HPLC analysis relative to control
Summary of the method: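 [3H]inositol-labelled (20 μCi/ml) HCT116 cells exposed 3.5 h to 2.5 μM flavonoid in DMSO (final 0.1%). PCA quench, extraction and CarboPac HPLC of InsP5/InsP6/InsP7, compared with DMSO vehicle control. Means ± SE, n=3–4; Dunnett's one-way ANOVA versus DMSO.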

[5] = target: RAC-alpha serine/threonine-protein kinase (Homo sapiens) (UniProt P31749); test: Effect on AKT activity in human HCT116 cells assessed as AKT phosphorylation at T308 residues at 10 uM after 3 hrs by Western blot analysis; format: cell-based
[6] = target: RAC-alpha serine/threonine-protein kinase (Mus musculus) (UniProt P31750); test: Activation of AKT activity in mouse 3T3-L1 cells assessed as increase in AKT phosphorylation at T308 residues at 10 uM after 3 hrs by Western blot analysis; format: cell-based
Homo sapiens = species: Homo sapiens; test: Selectivity ratio of IC50 for human IPMK to IC50 for human IP6K2
Summary of the method: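 Recombinant human IPMK (12 nM) or IP6K2 (400 nM) equilibrated 15 min at room temperature with compound (10-point, 0.005–100 μM, 1% DMSO) in 50 mM HEPES pH 7.5, 0.01% Brij-35, 10 mM MgCl₂, 1 mM EGTA. Reaction started with 10 μM ATP plus 10 μM InsP₃ (IPMK) or InsP₆ (IP6K2), run 30 min. ADP detected by Adapta TR-FRET. IC50 from 4-parameter fit.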

HCT-116 [7] = test: Down regulation of insp5 levels in human [3H]-inositol-labelled HCT116 cells at 10 uM after 3.5 hrs by HPLC analysis; format: functional, cell-based
Summary of the method: (§1)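 HCT116 cells labelled with [3H]inositol at 20 μCi/ml, then treated 3.5 h with 10 μM flavonoid in DMSO (final 0.1%; vehicle controls). Quenched with PCA; extracted [3H]InsP5, InsP6 and InsP7 resolved by CarboPac HPLC and quantified as peak DPM relative to DMSO control.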

[8] = target: T2, Inositol polyphosphate multikinase; test: Inhibition of IPMK in human [3H]-inositol-labelled HCT116 cells assessed as reduction in insp5 levels at 10 uM after 3.5 hrs by HPLC analysis relative to control; summary of the method: as §1
[9] = target: T2, Inositol polyphosphate multikinase; test: Inhibition of IPMK in [3H]-inositol-labelled HEK293 cells assessed as reduction in insp5 levels at 2.5 uM after 3.5 hrs by HPLC analysis relative to control; format: cell-based
Summary of the method: (§2)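 HEK293 cells labelled with [3H]inositol (20 μCi/ml), treated 3.5 h with 2.5 μM flavonoid in DMSO (final 0.1%; vehicle controls). PCA-quenched extracts analysed by CarboPac HPLC for InsP5, InsP6, InsP7 relative to DMSO control. Means ± SE, n=3; Dunnett's one-way ANOVA.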

HEK293 = test: Down regulation of insp5 levels in [3H]-inositol-labelled HEK293 cells at 2.5 uM after 3.5 hrs by HPLC analysis; format: functional, cell-based; settings: Homo sapiens; summary of the method: as §2
[10] = target: RAC-alpha serine/threonine-protein kinase (Homo sapiens) (UniProt P31749); test: Effect on AKT activity in human HCT116 cells assessed as AKT phosphorylation at T308 residues at 2.5 uM after 3 hrs by Western blot analysis; format: cell-based
Summary of the method: (§3)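 Cells (3T3-L1 preadipocytes 2 days post-confluent; HCT116 1 day post-confluent) treated 3 h with 2.5 μM flavonoid in DMSO (final DMSO 0.1%, vehicle control). Lysed in Tris pH 7.4/NaCl/Triton X-100 with protease-phosphatase inhibitors; 20 μg protein by SDS-PAGE and immunoblot for phospho-AKT T308 and total AKT. pAKT/total AKT ratio normalized to sum of ratios per gel; Dunnett's one-way ANOVA versus DMSO.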

[11] = target: RAC-alpha serine/threonine-protein kinase (Mus musculus) (UniProt P31750); test: Activation of AKT activity in mouse 3T3-L1 cells assessed as increase in AKT phosphorylation at T308 residues at 2.5 uM after 3 hrs by Western blot analysis; format: cell-based; summary of the method: as §3
[12] = target: T3, Inositol hexakisphosphate kinase 2 (Mus musculus) (UniProt Q80V72); test: Inhibition of IP6K2 in mouse 3T3-L1 cells assessed as AKT phosphorylation at T308 at 1 uM after 3 hrs by Western blot analysis; format: cell-based
T3 sequence (whole entry): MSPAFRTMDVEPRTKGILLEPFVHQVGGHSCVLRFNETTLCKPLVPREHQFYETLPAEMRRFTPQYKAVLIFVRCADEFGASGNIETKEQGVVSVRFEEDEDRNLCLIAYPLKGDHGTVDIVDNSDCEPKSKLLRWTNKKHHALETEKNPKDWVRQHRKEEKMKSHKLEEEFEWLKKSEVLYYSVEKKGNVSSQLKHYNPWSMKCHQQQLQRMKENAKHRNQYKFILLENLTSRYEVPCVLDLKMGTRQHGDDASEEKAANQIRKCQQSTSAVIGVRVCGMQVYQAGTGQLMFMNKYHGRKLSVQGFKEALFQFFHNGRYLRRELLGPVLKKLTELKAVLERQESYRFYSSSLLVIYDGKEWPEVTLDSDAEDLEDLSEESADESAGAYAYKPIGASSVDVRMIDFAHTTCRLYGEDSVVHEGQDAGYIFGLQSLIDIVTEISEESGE
Summary of the method: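 TNP reference treatment: 2-day post-confluent 3T3-L1 preadipocytes given 1 μM TNP in DMSO (final 0.1%) for 3 h. Lysates (20 μg protein) immunoblotted for phospho-AKT T308 and total AKT. pAKT/total AKT ratio normalized to sum of ratios per gel; one-way ANOVA (Dunnett) versus DMSO vehicle.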

HCT-116 [13] = test: Down regulation of insp5 levels in human [3H]-inositol-labelled HCT116 cells at 2.5 uM up to 200 mins by HPLC analysis; format: functional, cell-based
Summary of the method: (§4)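 Time course: HCT116 cells prelabelled with [3H]inositol (20 μCi/ml) and treated with 2.5 μM flavonoid in DMSO (final 0.1%) for the indicated times. InsP5, InsP6 and InsP7 measured by CarboPac HPLC after PCA quench and extraction. Means ± SE, n=3–4.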

[14] = target: T2, Inositol polyphosphate multikinase; test: Inhibition of IPMK in human [3H]-inositol-labelled HCT116 cells assessed as reduction in insp5 levels at 2.5 uM up to 200 mins by HPLC analysis relative to control; summary of the method: as §4

Chain of RAC-alpha serine/threonine-protein kinase (Homo sapiens) (P31749 whole entry): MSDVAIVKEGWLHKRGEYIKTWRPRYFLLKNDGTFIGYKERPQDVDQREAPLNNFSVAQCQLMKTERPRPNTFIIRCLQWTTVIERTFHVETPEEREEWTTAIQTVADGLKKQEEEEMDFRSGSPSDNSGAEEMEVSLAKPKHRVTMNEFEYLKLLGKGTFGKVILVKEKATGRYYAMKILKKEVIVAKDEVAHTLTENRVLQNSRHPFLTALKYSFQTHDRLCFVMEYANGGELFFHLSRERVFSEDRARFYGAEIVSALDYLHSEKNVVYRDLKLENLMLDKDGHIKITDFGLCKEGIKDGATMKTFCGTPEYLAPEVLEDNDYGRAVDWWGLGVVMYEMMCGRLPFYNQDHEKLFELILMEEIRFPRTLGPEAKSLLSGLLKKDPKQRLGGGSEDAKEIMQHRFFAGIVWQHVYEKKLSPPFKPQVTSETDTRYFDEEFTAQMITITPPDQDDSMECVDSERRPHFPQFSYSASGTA
T2 sequence (Q8NFU5 whole entry): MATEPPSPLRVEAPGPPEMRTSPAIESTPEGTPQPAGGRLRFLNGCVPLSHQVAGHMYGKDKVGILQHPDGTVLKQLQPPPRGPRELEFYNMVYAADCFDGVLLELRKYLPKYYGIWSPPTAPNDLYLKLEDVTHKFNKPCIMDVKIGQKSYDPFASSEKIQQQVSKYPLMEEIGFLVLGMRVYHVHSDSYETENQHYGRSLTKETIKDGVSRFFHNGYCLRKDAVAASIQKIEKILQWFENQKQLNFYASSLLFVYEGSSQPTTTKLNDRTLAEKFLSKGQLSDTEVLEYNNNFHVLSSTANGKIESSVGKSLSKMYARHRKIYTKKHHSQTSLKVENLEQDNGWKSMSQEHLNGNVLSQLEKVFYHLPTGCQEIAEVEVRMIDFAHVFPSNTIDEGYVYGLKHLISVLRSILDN
Chain of RAC-alpha serine/threonine-protein kinase (Mus musculus) (P31750 whole entry): as the sequence (P31749 whole entry) above, with S2N, A50S, T100A, K112R, E117T, K389T, G410N, H415D counted along it

Row | Structure (SMILES) | IC50 [1] [µM] | IC50 [2] [µM] | inhibition (HCT-116 [3]) | inhibition [4] | Ratio IC50 (Homo sapiens) | further results
1 | O=C1C[C@@H](c2ccc(O)cc2)Oc2cc(O)cc(O)c21 [NARINGENIN] | > 30 | > 30 |  |  |  | 
2 | O=c1c(O)c(-c2cc(O)c(O)c(O)c2)oc2cc(O)cc(O)c12 [MYRICETIN] | 0.7 | 1.1 | inactive | inactive |  | 
3 | O=[N+]([O-])c1ccc(CNc2nc(NCc3cccc(C(F)(F)F)c3)nc3[nH]cnc23)cc1 |  |  |  |  |  | Activity [5]: inactive; Activity [6]: Active
4 | O=C1C[C@@H](c2ccc(O)c(O)c2)Oc2cc(O)cc(O)c21 [ERIODICTYOL] | 25.3 | > 30 |  |  | > 1.2 | 
5 | COc1cc(-c2oc3cc(O)cc(O)c3c(=O)c2O)ccc1O [ISORHAMNETIN] | 0.5 | 2.2 | inactive | inactive | 4.4 | 
6 | O=c1c(O)c(-c2ccc(O)c(O)c2)oc2cc(O)cc(O)c12 [QUERCETIN] |  | 2.3 | inactive | inactive |  | inhibition (HCT-116 [7]): inactive; inhibition [8]: 25%; inhibition [9]: inactive; inhibition (HEK293): inactive; Activity [10]: inactive; Activity [11]: Active; inhibition [12]: Active; inhibition (HCT-116 [13]): inactive; inhibition [14]: inactive
7 | O=c1cc(-c2ccc(O)cc2)oc2ccc(O)cc12 | 12.9 | > 30 |  |  | > 2.3 | 
8 | COc1ccc(-c2cc(=O)c3c(O)cc(O)cc3o2)cc1 [ACACETIN] | 5.7 | > 30 |  |  | > 5.3 | 
9 | O=c1cc(-c2ccc(O)c(O)c2)oc2cc(O)cc(O)c12 [LUTEOLIN] | 1.3 | 5.5 | inactive | inactive | 4.2 | inhibition [9]: inactive; inhibition (HEK293): inactive; Activity [10]: inactive; Activity [11]: Active; inhibition [12]: Active
10 | O=c1cc(-c2ccc(O)cc2)oc2cc(O)cc(O)c12 [APIGENIN] | 7.1 | 29 |  |  | 4.1 | 
11 | O=c1cc(-c2ccc(O)cc2)oc2cc(O)ccc12 | 18.3 | > 30 |  |  | > 1.6 | 
12 | O=c1c(O)c(-c2ccc(O)cc2)oc2cc(O)cc(O)c12 [KAEMPFEROL] | 2.5 | 4.4 | inactive | inactive | 1.8 | 
13 | O=c1cc(-c2ccc(O)c(O)c2)oc2ccccc12 | 11.4 | > 30 |  |  | > 2.6 | 
14 | COc1ccc(-c2cc(=O)c3c(O)cc(O)cc3o2)cc1O |  |  | inactive | inactive |  | inhibition (HCT-116 [7]): inactive; inhibition [8]: inactive; inhibition [9]: inactive; inhibition (HEK293): inactive; Activity [10]: inactive; Activity [11]: Active; inhibition [12]: Active; inhibition [14]: inactive
15 | COc1cc(O)c2c(=O)c(O)c(-c3ccc(O)c(O)c3)oc2c1 [RHAMNETIN] | 1.8 | 14 | inactive | inactive | > 7.8 | 
16 | O=c1cc(-c2ccc(O)c(O)c2)oc2cccc(O)c12 | 8 | > 30 |  |  | > 3.8 | 
17 | O=c1cc(-c2ccc(O)cc2)oc2cccc(O)c12 | > 30 | > 30 |  |  |  | 
18 | COc1cc(O)c2c(=O)cc(-c3ccc(O)cc3)oc2c1 [GENKWANIN] | 24 | > 30 |  |  | > 1.3 | 
